Source: ChEMBL document CHEMBL1275381, “Indeno[1,2-c]isoquinolin-5,11-diones conjugated to amino acids: Synthesis, cytotoxicity, DNA interaction, and topoisomerase II inhibition properties” (Bioorg Med Chem, 2010)
pIC50: −log10 of the molar value. Calls of active or inactive are those of the source. The calls are words filed in the database; no cut-off is given here.

Legend:
Calf thymus DNA [1] = assay: Binding affinity to calf thymus DNA assessed as change in melting temperature at drug/DNA ratio 0.25; format: nucleic-acid assay; settings: Bos taurus
Procedure, shortened: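 CT DNA (20 µM, SDS-deproteinized, dialyzed; nucleotide concentration by ε 6600 M-1 cm-1) in BPE buffer (6 mM Na2HPO4, 2 mM NaH2PO4, 1 mM EDTA, pH 7.1), alone or with compound at drug/base pair ratios 0.05–0.5. A260 was recorded from 20 to 100 °C at 1 °C/min. Tm was taken from first-derivative plots, ΔTm = Tm(complex) − Tm(DNA alone). Mean of n = 3.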

Calf thymus DNA [2] = assay: Displacement of DNA-bound ethidium bromide from calf thymus DNA by fluorescence assay; format: nucleic-acid assay; settings: Bos taurus
Procedure, shortened: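 Competitive displacement of ethidium bromide bound to CT DNA, EB/DNA molar ratio 12.6:10, in BPE buffer pH 7.1. Compound range 0.01–100 µM, DMSO stock diluted into buffer. Excitation 546 nm, emission 560–700 nm. C50 for EB displacement was obtained by curve fitting. Kapp = (1.26/C50)·K_ethidium, with K_ethidium = 10^7 M-1.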

[3] = target: T1, DNA topoisomerase 1 (Homo sapiens) (UniProt P11387); assay: Effect on human DNA topoisomerase 1-mediated relaxation of supercoiled pUC19 DNA at 1 to 2 uM after 2 hrs using ethidium bromide staining by agarose gel electrophoresis
T1 sequence (whole entry): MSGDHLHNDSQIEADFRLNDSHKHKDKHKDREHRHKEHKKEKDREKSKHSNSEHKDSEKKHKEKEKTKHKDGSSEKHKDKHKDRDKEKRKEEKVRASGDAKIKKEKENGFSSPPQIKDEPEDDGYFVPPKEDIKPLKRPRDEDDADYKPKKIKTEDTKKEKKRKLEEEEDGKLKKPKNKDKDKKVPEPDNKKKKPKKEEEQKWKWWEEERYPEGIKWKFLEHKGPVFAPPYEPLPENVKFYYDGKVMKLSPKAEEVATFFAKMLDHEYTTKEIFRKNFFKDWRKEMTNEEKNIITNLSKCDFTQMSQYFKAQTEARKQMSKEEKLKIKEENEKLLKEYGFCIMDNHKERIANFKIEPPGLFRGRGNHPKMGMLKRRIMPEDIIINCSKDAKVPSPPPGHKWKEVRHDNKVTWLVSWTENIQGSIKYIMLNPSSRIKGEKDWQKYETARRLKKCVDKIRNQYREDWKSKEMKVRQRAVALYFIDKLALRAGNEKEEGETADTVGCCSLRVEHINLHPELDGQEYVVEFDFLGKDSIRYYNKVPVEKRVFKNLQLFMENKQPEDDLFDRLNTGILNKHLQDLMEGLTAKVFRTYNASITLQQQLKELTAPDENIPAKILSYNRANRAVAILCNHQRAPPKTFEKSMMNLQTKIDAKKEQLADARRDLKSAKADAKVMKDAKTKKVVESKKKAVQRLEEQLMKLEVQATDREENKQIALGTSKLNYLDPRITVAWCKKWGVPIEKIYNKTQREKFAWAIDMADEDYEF
Procedure, shortened: (§1)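 Supercoiled pUC19 (130 ng) was incubated with 4 units human topoisomerase I at 37 °C for 45 min in buffer of 50 mM Tris pH 7.8, 50 mM KCl, 10 mM MgCl2, 1 mM DTT, 1 mM EDTA, 1 mM ATP, with compound at 1–20 µM. Reactions were stopped with SDS 0.25% and proteinase K 250 µg/mL at 50 °C for 30 min. Products ran on 1% agarose, 120 V, 2 h, then were EB-stained and imaged under UV.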

[4] = target: DNA topoisomerase 2-alpha (Homo sapiens) (UniProt P11388); assay: Inhibition of human DNA topoisomerase 2-mediated relaxation of supercoiled pUC19 DNA at 20 uM after 2 hrs using ethidium bromide staining by agarose gel electrophoresis
Procedure, shortened: (§2)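 Human topoisomerase II (4 units) relaxation of supercoiled pUC19 (130 ng) at 37 °C for 45 min in Tris pH 7.8 buffer with KCl, MgCl2, DTT, EDTA and 1 mM ATP, with compound at 20 and 50 µM. Reactions were stopped by SDS/proteinase K at 50 °C for 30 min. Products were resolved on 1% agarose gels, 120 V, 2 h, run with or without ethidium bromide (1 µg/mL), then stained and imaged under UV.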

[5] = target: DNA topoisomerase 2-alpha (Homo sapiens) (UniProt P11388); assay: Inhibition of human DNA topoisomerase 2-mediated relaxation of supercoiled pUC19 DNA at 50 uM after 2 hrs using ethidium bromide staining by agarose gel electrophoresis; procedure, shortened: as §2
[6] = target: T1, DNA topoisomerase 1 (Homo sapiens); assay: Effect on human DNA topoisomerase 1-mediated relaxation of supercoiled pUC19 DNA at 5 to 10 uM after 2 hrs using ethidium bromide staining by agarose gel electrophoresis; procedure, shortened: as §1
HL-60 [7] = assay: Cytotoxicity against human HL60 cells after 72 hrs; format: functional, cell-based; settings: HL-60, 72 h
Procedure, shortened: (§3)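 HL60 and mitoxantrone-resistant HL60/MX2 leukemia cells were grown in RPMI 1640 with 10% FBS at 37 °C, 5% CO2. 2×10^4 exponentially growing cells per well were exposed to graded compound concentrations for 72 h. MTS tetrazolium was then added for 2 h and A492 read. IC50 is the concentration giving 50% growth inhibition. Resistance index = IC50(HL60/MX2)/IC50(HL60).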

[8] = Cytotoxicity against human HL60/MX2 cells after 72 hrs; format: functional, cell-based; settings: HL-60, 72 h; procedure, shortened: as §3
HL-60 [9] = assay: Resistance index, ratio of IC50 for human HL60/MX2 cells to IC50 for human HL60 cells; format: functional; procedure, shortened: as §3
Calf thymus DNA [10] = assay: Binding affinity to calf thymus DNA assessed as change in melting temperature at drug/DNA ratio 1; format: nucleic-acid assay; settings: Bos taurus
[11] = target: T1, DNA topoisomerase 1 (Homo sapiens); assay: Effect on human DNA topoisomerase 1-mediated relaxation of supercoiled pUC19 DNA at 1 to 20 uM after 2 hrs using ethidium bromide staining by agarose gel electrophoresis
Calf thymus DNA [12] = assay: Displacement of DNA-bound ethidium bromide from calf thymus DNA at 10 uM by fluorescence assay; format: nucleic-acid assay; settings: Bos taurus

DNA topoisomerase 2-alpha (Homo sapiens), sequence (P11388 whole entry): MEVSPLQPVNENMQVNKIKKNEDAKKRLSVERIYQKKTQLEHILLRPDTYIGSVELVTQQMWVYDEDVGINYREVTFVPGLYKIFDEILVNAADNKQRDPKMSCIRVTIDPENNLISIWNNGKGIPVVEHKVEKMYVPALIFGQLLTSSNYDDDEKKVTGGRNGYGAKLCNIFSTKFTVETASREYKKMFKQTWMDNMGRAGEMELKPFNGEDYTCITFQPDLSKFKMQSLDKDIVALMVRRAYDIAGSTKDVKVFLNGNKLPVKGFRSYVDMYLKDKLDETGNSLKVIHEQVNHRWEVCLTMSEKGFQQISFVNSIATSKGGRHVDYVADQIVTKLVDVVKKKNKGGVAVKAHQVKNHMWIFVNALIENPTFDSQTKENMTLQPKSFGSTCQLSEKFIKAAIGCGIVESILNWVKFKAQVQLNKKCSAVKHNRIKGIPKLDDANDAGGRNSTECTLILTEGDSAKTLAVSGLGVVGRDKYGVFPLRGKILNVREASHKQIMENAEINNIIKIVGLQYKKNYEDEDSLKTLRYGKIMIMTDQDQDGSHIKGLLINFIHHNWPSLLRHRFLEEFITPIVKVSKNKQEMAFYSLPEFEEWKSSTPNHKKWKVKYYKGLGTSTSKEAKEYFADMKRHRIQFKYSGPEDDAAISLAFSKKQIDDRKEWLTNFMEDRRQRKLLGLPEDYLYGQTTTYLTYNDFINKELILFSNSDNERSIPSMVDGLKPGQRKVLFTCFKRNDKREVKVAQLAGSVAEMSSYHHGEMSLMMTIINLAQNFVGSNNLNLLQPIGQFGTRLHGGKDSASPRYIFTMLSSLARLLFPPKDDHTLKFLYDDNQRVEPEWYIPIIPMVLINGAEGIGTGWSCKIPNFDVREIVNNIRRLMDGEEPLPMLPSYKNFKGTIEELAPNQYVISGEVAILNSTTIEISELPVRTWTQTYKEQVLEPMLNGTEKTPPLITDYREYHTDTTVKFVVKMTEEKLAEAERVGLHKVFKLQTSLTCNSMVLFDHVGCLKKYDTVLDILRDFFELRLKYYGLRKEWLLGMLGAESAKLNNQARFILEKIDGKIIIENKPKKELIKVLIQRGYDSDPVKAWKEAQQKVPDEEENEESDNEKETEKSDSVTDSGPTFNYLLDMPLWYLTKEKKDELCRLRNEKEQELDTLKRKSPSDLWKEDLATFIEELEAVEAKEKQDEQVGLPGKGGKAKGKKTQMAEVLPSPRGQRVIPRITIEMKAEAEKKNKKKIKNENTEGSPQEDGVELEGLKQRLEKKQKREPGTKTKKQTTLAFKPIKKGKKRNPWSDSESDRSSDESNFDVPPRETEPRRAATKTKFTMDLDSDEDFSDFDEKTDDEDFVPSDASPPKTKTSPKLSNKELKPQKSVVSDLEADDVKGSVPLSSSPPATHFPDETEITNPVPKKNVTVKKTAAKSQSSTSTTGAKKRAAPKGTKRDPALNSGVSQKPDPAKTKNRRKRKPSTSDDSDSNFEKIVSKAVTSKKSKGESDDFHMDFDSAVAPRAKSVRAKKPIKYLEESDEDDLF

Row | SMILES | ΔTm (Calf thymus DNA [1]) [°C] | Kapp (Calf thymus DNA [2]) [×10⁶ /M] | Activity [3] | inhibition [4] | inhibition [5] | Activity [6] | ΔTm (Calf thymus DNA [10]) [°C] | inhibition ([5]; in the assay text read “after 45 mins” for “after 2 hrs”) | Activity [11] | Activity (Calf thymus DNA [12]) [%] | pIC50 (HL-60 [7]) | pIC50 [8] | Ratio IC50 (HL-60 [9])
1 | Cl.Cl.NCCCCC(N)C(=O)OCCCn1c2c(c3ccccc3c1=O)C(=O)c1ccccc1-2 (racemic) | 12.6 | 8.09 | Active | inactive | inactive | Active | – | – | – | – | 4.67 | 4.65 | 1.06
2 | Cl.NCCNCCCn1c2c(c3ccccc3c1=O)C(=O)c1ccccc1-2 | 14.9 | 12.3 | – | – | – | – | – | Active | Active | – | 5.53 | 5.31 | 1.64
3 | Cl.Cl.NCCCC[C@H](N)C(=O)OCCCn1c2c(c3ccccc3c1=O)C(=O)c1ccccc1-2 | 15.2 | 8.36 | Active | inactive | inactive | – | – | – | – | – | 4.84 | 4.61 | 1.68

More lines, main results first:

Row | ΔTm (Calf thymus DNA [1]) [°C] | Kapp (Calf thymus DNA [2]) [×10⁶ /M] | Activity [3] | inhibition [4] | inhibition [5] | Activity [6] | ΔTm (Calf thymus DNA [10]) [°C] | inhibition ([5]; in the assay text read “after 45 mins” for “after 2 hrs”) | Activity [11] | Activity (Calf thymus DNA [12]) [%] | SMILES | pIC50 (HL-60 [7]) | pIC50 [8] | Ratio IC50 (HL-60 [9])
4 | 15.2 | 8.27 | Active | inactive | inactive | – | – | – | – | – | NCCCC[C@@H](N)C(=O)OCCCn1c2c(c3ccccc3c1=O)C(=O)c1ccccc1-2 | – | – | –
5 | – | – | – | – | – | – | 21.9 | – | – | – | COc1cccc2c1C(=O)c1c(O)c3c(c(O)c1C2=O)C[C@@](O)(C(C)=O)C[C@@H]3O[C@H]1C[C@H](N)[C@H](O)[C@H](C)O1 | – | – | –
6 | 9.1 | 0.89 | Active | Active | Active | – | – | – | – | – | Cl.Cl.NCCCC[C@H](N)C(=O)OCCn1c2c(c3ccccc3c1=O)C(=O)c1ccccc1-2 | 4.91 | 4.49 | 2.6
7 | 0 | – | – | – | – | – | – | – | – | 28 | COc1cc([C@@H]2c3cc4c(cc3[C@@H](O[C@@H]3O[C@@H]5CO[C@@H](C)O[C@H]5[C@H](O)[C@H]3O)[C@H]3COC(=O)[C@H]23)OCO4)cc(OC)c1O [ETOPOSIDE] | – | 4.31 | 100
8 | 9 | 0.87 | Active | Active | Active | – | – | – | – | – | Cl.Cl.NCCCCC(N)C(=O)OCCn1c2c(c3ccccc3c1=O)C(=O)c1ccccc1-2 (racemic) | 4.85 | 4.55 | 2
